Data on 16 compounds can be found in ChEMBL document CHEMBL1121854, “New antiarrhythmic agents. 5. alpha-Aminoaceto-2,6-xylidides with functionalized amide alkyl substituents” (J Med Chem, 1981).

For data set [1], the system named is Mus musculus. The data set is described as follows: Antiarrhythmic activity against arrhythmogenic effects of chloroform in mice after sc administration. It counts as functional. The conditions noted are these: Heart. The essentials: (§1)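 At 20 min they were exposed to chloroform until respiratory arrest, then given a thoracotomy. Leads I and II plus an epicardial ECG were recorded for 30–40 s. Tachycardia was defined as ≥5 s with a ventricular rate >520 beats/min; absence meant protection.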

Data set [2] in a line: Therapeutic index is defined as the ratio of ED50(ataxia)/ED50(protection). The settings on record: read-out: Therapeutic index. The essentials: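 Ratio of ED50 for ataxia to ED50 for protection against chloroform-induced ventricular tachycardia in mice. Both ED50 values were derived by Berkson's logit chi-square method from percent responders across dose groups.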
Data set [3] concerns Mus musculus. The data set is described as follows: Acute CNS toxicity against arrhythmogenic effects of chloroform in mice after sc administration. It counts as functional. The settings on record: Central nervous system.
Data set [4] concerns Ovis aries. The data set is described as follows: Duration of spinal anesthesia at the anal region was measured in sheep at dose.40(mg/kg). It counts as functional. The essentials: (§2)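 Sterile solutions held 20 mg/mL base (2%) and 50 mg/mL glucose, made from the salts and adjusted to pH 6.1–6.5 with dilute NaOH. 2 mL was injected intrathecally in sheep. Onset of block was recorded at the anal region and hind-limb digits. Duration of pain block at both sites and of loss of weight support was noted. 5% glucose served as vehicle control.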

The subject of data set [5] is Ovis aries. The data set is described as follows: Duration of spinal anesthesia at the digits of the hind limbs was measured in sheep at dose.40(mg/kg). The class given is functional, Hindlimb. The essentials: as §2
Data set [6] has as its system Ovis aries. The data set is described as follows: Duration of spinal anesthesia at the weight support was measured in sheep at dose.40(mg/kg). It counts as functional. The essentials:
as §2

The subject of data set [7] is Mus musculus. The data set is described as follows: Acute CNS toxicity against arrhythmogenic effects of chloroform in mice after sc administration. It counts as functional. The settings on record: Central nervous system.
The subject of data set [8] is Mus musculus. Kind of data set: Antiarrhythmic activity against arrhythmogenic effects of chloroform in mice after sc administration. The settings on record: Heart. It counts as functional. The essentials: as §1
Data set [9] relates to Ovis aries. Kind of data set: Onset of spinal anesthesia at the anal region was measured in sheep at dose 40(mg/kg). The class given is functional. An outline of the steps: as §2
Data set [10] deals with Ovis aries. Kind of data set: Onset of spinal anesthesia at the digits of the hind limbs was measured in sheep at dose 40(mg/kg). The class given is functional, Hindlimb. An outline of the steps: as §2
Data set [11] relates to Ovis aries. Kind of data set: Duration of spinal anesthesia at the digits of the hind limbs was measured in sheep at dose. 40 mg/kg; 0-140. It counts as functional, Hindlimb. An outline of the steps: as §2
Data set [12] deals with Ovis aries. Kind of data set: Onset of spinal anesthesia at the digits of the hind limbs was measured in sheep at dose 40 (mg/kg); 5-50.
Data set [13] deals with Ovis aries. Kind of data set: Duration of spinal anesthesia at the weight support was measured in sheep at dose. 40 mg/kg; 0-165. The class given is functional. An outline of the steps: as §2
Data set [14] concerns Ovis aries. The data set is described as follows: Onset of spinal anesthesia at the anal region was measured in sheep at dose 40(mg/kg); 5-50. The class given is functional. An outline of the steps: as §2
In data set [15] the test system is Ovis aries. The data set is described as follows: Duration of spinal anesthesia at the anal region was measured in sheep at dose. 40 mg/kg; 50-300. It counts as functional. The essentials: as §2
The test system of data set [16] is Ovis aries. Kind of data set: Duration of spinal anesthesia at the digits of the hind limbs was measured in sheep at dose 40(mg/kg). It counts as functional, Hindlimb. The essentials:
as §2

Data set [17] deals with Ovis aries. Kind of data set: Duration of spinal anesthesia at the weight support was measured in sheep at dose 40(mg/kg). It counts as functional. The essentials:
as §2

Data set [18] deals with Ovis aries. The data set is described as follows: Duration of spinal anesthesia at the anal region was measured in sheep at dose 40(mg/kg). The class given is functional. An outline of the steps:
as §2

For data set [19], the system named is Ovis aries. The data set is described as follows: Onset of spinal anesthesia at the digits of the hind limbs was measured in sheep at dose 30(mg/kg). It counts as functional, Hindlimb.
Data set [20] deals with Ovis aries. The data set is described as follows: Onset of spinal anesthesia at the anal region was measured in sheep at dose 30(mg/kg). It counts as functional.
Data set [21] has as its system Ovis aries. Kind of data set: Duration of spinal anesthesia at the digits of the hind limbs was measured in sheep at dose 10(mg/kg). The class given is functional, Hindlimb.
Data set [22] concerns Ovis aries. Kind of data set: Duration of spinal anesthesia at the weight support was measured in sheep at dose 10(mg/kg). The class given is functional.
In data set [23] the test system is Ovis aries. The data set is described as follows: Onset of spinal anesthesia at the anal region was measured in sheep at dose 10(mg/kg). The class given is functional.
Data set [24] concerns Ovis aries. Kind of data set: Onset of spinal anesthesia at the digits of the hind limbs was measured in sheep at dose 10 (mg/kg). The class given is functional, Hindlimb.
Data set [25] concerns Ovis aries. Kind of data set: Duration of spinal anesthesia at the anal region was measured in sheep at dose 10(mg/kg). It counts as functional.

As to `CCOCCN(C(=O)CN(CC)CC)c1c(C)cccc1C`, the values for the ED50 in the data set on Mus musculus [1] and in the data set with Mus musculus [3] were 60 µmol/kg and 80 µmol/kg, respectively. Besides, the selectivity ratio in data set [2] stood at 1.3.
For `Cc1cccc(C)c1N(CCN)C(=O)CN`, in that order: 390 µmol/kg, 1050 µmol/kg and 2.7.
On to `CCN(CC)CCN(C(=O)CN(CC)CC)c1c(C)cccc1C`, for which the Duration of block in the data set on Ovis aries [4], in the data set with Ovis aries [5] and with Ovis aries [6] was 0 min in each case. Further, in data set [2], the selectivity ratio came to 1.3. Moreover, the 50% effective dose (ED50) (in general, the dose that gives a 50% effect, or the effect in half of the subjects) with Mus musculus [7] is 600 µmol/kg; with Mus musculus [8], 460 µmol/kg.
As for `CCN(CC)CC(=O)N(CCN)c1c(C)cccc1C`, the Duration of block in the data set on Ovis aries [4] worked out at 270 min; with Ovis aries [5], 132 min; with Ovis aries [6] it was 195 min. Further, the figures for the ED50 with Mus musculus [1] and with Mus musculus [3] were 120 µmol/kg and 560 µmol/kg, respectively. Further, the Onset of block in the data set with Ovis aries [9] amounted to 5 min; with Ovis aries [10], 15 min. In data set [2], the selectivity ratio turned out to be 4.7.
As for `Cc1cccc(C)c1N(CCO)C(=O)CN`, in [2], the selectivity ratio was 0.9. Further, the 50% effective dose (ED50) amounted to 1080 µmol/kg in the data set on Mus musculus [7] and 1260 µmol/kg in the data set on Mus musculus [8].
For `CCN(CC)CC(=O)N(CCO)c1c(C)cccc1C`, the ED50 with Mus musculus [1] worked out at 180 µmol/kg; in the data set on Mus musculus [3] it was 490 µmol/kg. The selectivity ratio in data set [2] came to 2.7.
Take `CCCN(C(=O)CN(CC)CC)c1c(C)cccc1C`: the ED50 in the data set on Mus musculus [1] was 170 µmol/kg; in the data set with Mus musculus [3], 150 µmol/kg. Further, in data set [2], the selectivity ratio was determined as 0.9.
For the compound `CCN(CC)CCN(C(=O)CN)c1c(C)cccc1C`, the Duration of block in the data set on Ovis aries [11] worked out at 0 min; in the data set with Ovis aries [13] it was 0 min; with Ovis aries [15], 50 min. The ED50 in the data set with Mus musculus [1] turned out to be 690 µmol/kg; in the data set with Mus musculus [3], 1130 µmol/kg. Also, the selectivity ratio in [2] was 1.6. The Onset of block with Ovis aries [12] and with Ovis aries [14] was 19 min throughout.
With `CCN(CC)CCN(C(=O)CN1C(=O)c2ccccc2C1=O)c1c(C)cccc1C`, the selectivity ratio in data set [2] was 1. For the same compound, the ED50 in the data set on Mus musculus [7] and in the data set with Mus musculus [8] was 10 µmol/kg in each case.
Consider `CCN(CC)CC(=O)N(CC)c1c(C)cccc1C`, for which the results for the ED50 with Mus musculus [1] and with Mus musculus [3] were 140 µmol/kg and 210 µmol/kg, respectively. The selectivity ratio in [2] came to 1.5.
The matching figures for `CCOCCN(C(=O)CN)c1c(C)cccc1C`: 190 µmol/kg, 170 µmol/kg and 0.9.
Consider `OC[C@H]1OC(O)[C@H](O)[C@@H](O)[C@@H]1O` (some centres undefined) [DEXTROSE], for which the Duration of block in the data set on Ovis aries [16], in the data set with Ovis aries [17] and in the data set with Ovis aries [18] was 0 min throughout.
Turning to `Cc1cccc(C)c1NC(=O)CN` [GLYCINEXYLIDIDE], in [2], the selectivity ratio is 0.7. In addition, the ED50 in the data set with Mus musculus [7] came to 620 µmol/kg; with Mus musculus [8] it was 840 µmol/kg.
`CCN(CC)CC(=O)Nc1c(C)cccc1C` [LIDOCAINE]: the Onset of block with Ovis aries [19] worked out at 1.4 min; in the data set with Ovis aries [20], 1 min. In addition, the ED50 came to 180 µmol/kg with Mus musculus [7] and 210 µmol/kg with Mus musculus [8].
For the compound `CCCCNc1ccc(C(=O)OCCN(C)C)cc1` [TETRACAINE], the Duration of block in the data set with Ovis aries [21] worked out at 285 min; in the data set with Ovis aries [22], 458 min; in the data set with Ovis aries [25] it was 302 min. For the same compound, the Onset of block in the data set on Ovis aries [23] stood at 1.13 min; with Ovis aries [24], 1.2 min.
Regarding `Cc1cccc(C)c1NC(=O)C(C)N` (centres undefined) [TOCAINIDE], the selectivity ratio in [2] stood at 1.4. Further, the ED50 was 760 µmol/kg in the data set on Mus musculus [7] and 550 µmol/kg in the data set on Mus musculus [8].
